From ChEMBL document CHEMBL4680093 (J Med Chem, 2016)

How the values were obtained:
Homo sapiens = organism: Homo sapiens; assay: Selectivity index, ratio of IC50 for human 11beta-HSD2 to IC50 for human 11beta-HSD1
[1] = In-vivo inhibition of 11beta-HSD1 activity in C57BL/6 mouse epididymal fat assessed as reduction in cortisone to-cortisol conversion at 30 mg/kg, po measured after 2 hrs by ELISA; assay type: functional; conditions: C57BL/6, Epididymal fat pad
Method in brief: (§1)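 Male C57BL/6 mice dosed orally once at 3, 10 or 30 mg/kg in sterile water containing 0.5% methylcellulose and 1% Tween80, then sacrificed at 2 or 6 h. Liver and epididymal fat pads incubated ex vivo in culture medium containing cortisone. Cortisol formed was measured by ELISA and reported as % inhibition versus vehicle.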

[2] = Toxicity in male mouse during 4-week repeated once daily oral-dose toxicity study; conditions: in vivo, time 4 weeks
Method in brief: (§2)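 Mice of both sexes were dosed orally once daily for 4 weeks at 40, 100, 250 and 625 mg/kg. Toxicity was assessed and the NOAEL determined.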

Mus musculus [3] = assay: Improvement in lipid profile in C57BL/6-Lep^ob (ob/ob) mouse assessed as total cholesterol level at 20 mg/kg, po dosed once daily for 25 days co-treated with 300 mg/kg. po QD for 25 days metformin (reference value: 286.6 +/- 6.3 mg/dl); conditions: time 25 day
[4] = target: T1, 11-beta-hydroxysteroid dehydrogenase type 2 (Homo sapiens, UniProt P80365); assay: Inhibition of human 11beta-HSD2 expressed in microsomes; parameters: species or system Microsome
T1 sequence (P80365 whole entry): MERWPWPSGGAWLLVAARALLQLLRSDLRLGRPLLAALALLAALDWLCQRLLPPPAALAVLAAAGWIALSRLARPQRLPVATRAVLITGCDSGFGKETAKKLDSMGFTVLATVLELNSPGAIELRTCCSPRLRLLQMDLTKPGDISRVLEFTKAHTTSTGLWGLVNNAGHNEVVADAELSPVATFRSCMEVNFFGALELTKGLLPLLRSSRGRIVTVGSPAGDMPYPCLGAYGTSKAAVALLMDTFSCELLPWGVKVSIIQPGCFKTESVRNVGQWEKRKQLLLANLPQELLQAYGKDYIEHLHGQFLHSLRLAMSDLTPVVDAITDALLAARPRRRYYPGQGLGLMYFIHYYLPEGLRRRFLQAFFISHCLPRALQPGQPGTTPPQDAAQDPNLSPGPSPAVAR

[5] = In-vivo inhibition of 11beta-HSD1 activity in C57BL/6 mouse epididymal fat assessed as reduction in cortisone to-cortisol conversion at 3 mg/kg, po measured after 2 hrs by ELISA; assay type: functional; conditions: C57BL/6, Epididymal fat pad; method in brief: as §1
Mus musculus [6] = assay: Improvement in lipid profile in C57BL/6-Lep^ob (ob/ob) mouse assessed as LDL cholesterol level at 20 mg/kg, po dosed once daily for 25 days co-treated with 300 mg/kg. po QD for 25 days metformin (reference value: 30.3 +/- 0.8 mg/dl); conditions: time 25 day
[7] = Protein binding in human plasma; assay type: ADME, cell-free; conditions: read-out: PPB
[8] = Oral bioavailability in mouse at 5 mg/kg; assay type: ADME, organism-based; conditions: in vivo
Method in brief: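 Single-dose PK study. The iv dose was given in 10% hydroxypropyl-β-cyclodextrin and the oral dose in 0.5% methylcellulose/1% Tween80. Mouse and rat received 1 mg/kg iv and 5 mg/kg po. Dog received 0.5 mg/kg iv and 4 mg/kg po. CL, Vss, t1/2, AUC, Cmax, tmax and F were derived.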

[9] = Reduction in HbA1c level in C57BL/6-Lep^ob (ob/ob) mouse at 20 mg/kg, po dosed once daily for 25 days relative to control; assay type: functional; parameters: scale not given: the % may be the effect or the level left; conditions: time 25 day
Method in brief: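 Eight-week-old male ob/ob mice were dosed orally once daily for 25 days with vehicle (sterile water, 0.5% methylcellulose, 1% Tween80), test compound 20 mg/kg, metformin 300 mg/kg, or the combination. Baseline postprandial glucose and HbA1c were checked from tail-vein blood. Changes in HbA1c and non-fasting blood glucose were expressed relative to the vehicle group.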

[10] = Clearance in dog at 0.5 mg/kg, iv; assay type: ADME, organism-based, Canis lupus familiaris; conditions: in vivo
[11] = Cmax in rat at 5 mg/kg, po; assay type: ADME, organism-based; parameters: route oral, dose 5 mg/kg; conditions: in vivo
[12] = Toxicity in female mouse during 4-week repeated once daily oral-dose toxicity study; conditions: in vivo, time 4 weeks; method in brief: as §2

## C[C@@H]1CN(c2ccc(S(C)(=O)=O)cc2F)CCN1c1nccc(C(=O)NC2C3CC4CC2CC(O)(C4)C3)n1 (stereo partly drawn)
Homo sapiens
  Ratio IC50: > 3000
[1]
  inhibition in vivo at 30 mg/kg: 92%
[2]
  NOAEL at 672 h: 625 mg/kg
Mus musculus [3]
  Activity: 235 mg/dL
[4]
  IC50: > 10 µM
[5]
  inhibition in vivo at 3 mg/kg: 86%
Mus musculus [6]
  Activity: 17.2 mg/dL
[7]
  fraction unbound: 0.01
[8]
  bioavailability: 96%
[9]
  Activity: 1.2%
[10]
  clearance: 6 mL/min/kg
[11]
  Cmax: 1020 ng/mL
[12]
  NOAEL at 672 h: 625 mg/kg
